Data from ChEMBL document CHEMBL1123007, “New antiarrhythmic agents. N-aryl-8-pyrrolizidinealkanamides” (J Med Chem, 1985).
Calls of active or inactive are those of the source. The rule behind the calls is not given here.

Legend:
[1] = Ratio of LD50 to ED50 evaluated for its antiarrhythmic potency; format: functional, Heart
[2] = Potency of the drug was evaluated by comparison with Lidocain; potency = ED50 of Lidocaine /ED50 of compound.; format: functional
[3] = tested on: Mus musculus; assay: Antiarrhythmic activity evaluated in mouse after subcutaneous administration; format: functional; details: Heart, sc
Procedure, shortened: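 Male DDY mice (18-22 g), groups of 10, dosed s.c. at 0.1 mL/10 g body weight, three to four doses per compound. ED50 (dose protecting 50% from fibrillation) by Litchfield-Wilcoxon, with 95% confidence limits.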

[4] = Potency of the drug was evaluated by comparison with Lidocain; potency = ED50 of Lidocaine /ED50 of compound; format: functional
[5] = Acute toxicity was determined in mice; format: organism-based; details: mouse, in vivo
[6] = tested on: Mus musculus; assay: Antiarrhythmic activity evaluated in mouse after subcutaneous administration; No effect; format: functional, organism-based; details: Heart

| SMILES | Ratio [1] | Potency [2] | further results |
| --- | --- | --- | --- |
| COc1ccc(OC)c(NC(=O)CC23CCCN2CCC3)c1 | 2.26 | 0.44 | – |
| Cc1ccc(NC(=O)CC23CCCN2CCC3)cc1C | 7.36 | 0.47 | – |
| O=C(CC12CCCN1CCC2)Nc1ccccc1Cl | – | – | ED20 [3]: 100 mg/kg |
| Nc1ccccc1NC(=O)CC12CCCN1CCC2 | 6.33 | – | Potency [4]: 0.9; ED50 [3]: 100 mg/kg |
| COc1ccccc1NC(=O)CC12CCCN1CCC2 | – | – | ED40 [3]: 100 mg/kg |
| O=C(CC12CCCN1CCC2)Nc1c(Cl)cccc1Cl | – | – | ED20 [3]: 100 mg/kg |
| CCN(CC)CC(=O)Nc1c(C)cccc1C [LIDOCAINE] | – | 1 | ED50 [3]: 29 mg/kg |
| Nc1ccc(NC(=O)CC23CCCN2CCC3)cc1 | – | – | LD50 [5]: 12 mg/kg |
| CCc1cccc(CC)c1NC(=O)CC12CCCN1CCC2 | 9.93 | 1.41 | – |
| Cc1cc(C)cc(NC(=O)CC23CCCN2CCC3)c1 | 6.83 | 0.69 | – |
| Cc1cccc(C)c1NC(=O)C12CCCN1CCC2 | – | – | LD50 [5]: 603 mg/kg; ED20 [3]: 100 mg/kg |
| Cc1cc(C)c(NC(=O)CC23CCCN2CCC3)c(C)c1 | 9.09 | 1.22 | – |
| Cc1ccc(C)c(NC(=O)CC23CCCN2CCC3)c1 | 5.56 | 0.5 | – |
| COc1ccc(NC(=O)CC23CCCN2CCC3)cc1 | 4.8 | 0.6 | – |
| Cc1ccc(NC(=O)CC23CCCN2CCC3)cc1 | – | – | ED20 [3]: 100 mg/kg |
| COc1cccc(NC(=O)CC23CCCN2CCC3)c1 | – | – | ED40 [3]: 100 mg/kg |
| Cc1cccc(C)c1NC(=O)CC12CCCN1CCC2 | – | 1.51 | – |
| Cc1cccc(NC(=O)CC23CCCN2CCC3)c1C | 7.33 | 0.56 | – |
| Cc1ccccc1NC(=O)CC12CCCN1CCC2 | – | – | ED40 [3]: 100 mg/kg |
| O=C(CC12CCCN1CCC2)Nc1ccccc1 | – | – | ED50 [6]: inactive |
| O=C(CC12CCCN1CCC2)Nc1ccccc1Br | 7.54 | 0.76 | – |
